Assay results reported in ChEMBL document CHEMBL1125386, “Small atrial natriuretic peptide analogues: design, synthesis, and structural requirements for guanylate cyclase activation” (J Med Chem, 1992).
Where a SMILES comes first, the peptide text is derived from it.

How the values were obtained:
Oryctolagus cuniculus [1] = species: Oryctolagus cuniculus; assay: Compound was evaluated for the intrinsic vasorelaxation (i.vr) in a standard tissue bath preparation using rabbit aortic rings precontracted with histamine; type: functional, Aorta
Outline: (§1)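 Rabbit aortic rings (4–5 mm) in Krebs-Henseleit buffer, gassed 95:5 O2/CO2, pH 7.4, isometric tension, baseline 2 g held 2 h. Rings contracted with 3 μM histamine, then six cumulative half-log peptide increments over 90 min, range 10⁻⁸ to 10⁻⁴ M. Triplicate determinations.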

[2] = test system: Atrial natriuretic peptide receptor 1 (Oryctolagus cuniculus); assay: Binding affinity towards the low-affinity site atrionatriuretic peptide receptor 1 of rabbit adrenal membrane
Oryctolagus cuniculus [3] = species: Oryctolagus cuniculus; assay: In vitro vasorelaxant potency at dose 10 e -8 to 10 e-4 M using rabbit aortic rings precontracted with histamine; type: functional; details: Aorta; outline: as §1
[4] = (§2) In vitro Biological half-life in crude homogenate of rabbit renal cortex; type: ADME, tissue-based, Oryctolagus cuniculus
[5] = as §2; type: ADME, Oryctolagus cuniculus

Compound | Intrinsic vasorelaxation (Oryctolagus cuniculus [1]) | EC50 (Oryctolagus cuniculus [3]) [µM] | half-life [4] [min] | other results
H-FGGRIDRI-OH | 0.57 fraction of rANP max |  |  | 
CC[C@H](C)[C@@H]1NC(=O)[C@@H](CCCN=C(N)N)NC(=O)CNC(=O)CNC(=O)[C@@H](Cc2ccccc2)NC(=O)C(C)NC(=O)[C@H](NC(=O)[C@H](CO)NC(=O)[C@@H](N)CO)CSSC[C@H](C(=O)N[C@H](Cc2ccccc2)C(=O)N[C@H](CCCN=C(N)N)C(=O)O)NC(=O)[C@@H]([C@@H](C)CC)NC(=O)[C@H](CCCN=C(N)N)NC(=O)[C@@H](CC(=O)O)NC1=O (stereo in doubt) |  | 0.36 | 5.3 | KL [2]: 710 nM
H-SSCFG-OH | 0.03 fraction of rANP max |  |  | 
CC[C@H](C)[C@@H]1NC(=O)[C@@H](CCCN=C(N)N)NC(=O)CNC(=O)CNC(=O)[C@@H](Cc2ccccc2)NC(=O)C(C(C)C)NC(=O)[C@H](NC(=O)[C@H](CO)NC(=O)[C@@H](N)CO)CSSC[C@H](C(=O)N[C@H](Cc2ccccc2)C(=O)N[C@H](CCCN=C(N)N)C(=O)O)NC(=O)[C@@H]([C@@H](C)CC)NC(=O)[C@H](CCCN=C(N)N)NC(=O)[C@@H](CC(=O)O)NC1=O (stereo in doubt) |  | 0.024 |  | KL [2]: 130 nM
H-RIDRIG-OH | 0.7 fraction of rANP max |  |  | 
CC[C@H](C)[C@@H]1NC(=O)[C@H](CCCN=C(N)N)NC(=O)CNC(=O)CNC(=O)[C@H](Cc2ccccc2)NC(=O)[C@@H](NC(=O)[C@H](CO)NC(=O)[C@@H](N)CO)CSSC[C@@H](C(=O)N[C@@H](Cc2ccccc2)C(=O)N[C@@H](CCCN=C(N)N)C(=O)O)NC(=O)[C@H]([C@@H](C)CC)NC(=O)[C@H](CCCN=C(N)N)NC(=O)[C@H](CC(=O)O)NC1=O |  | 3 | 4.7 | 
NC(=O)C[C@H](N)C(=O)N[C@@H](CO)C(=O)N[C@@H](Cc1ccccc1)C(=O)N[C@@H](CCCN=C(N)N)C(=O)O (H-NSFR-OH) | 0.16 fraction of rANP max |  |  | 
CC[C@H](C)[C@@H]1NC(=O)[C@H](CCCN=C(N)N)NC(=O)CNC(=O)CNC(=O)[C@H](Cc2ccccc2)NC(=O)[C@@H](NC(=O)[C@H](CO)NC(=O)[C@@H](N)CO)CSSC[C@@H](C(=O)O)NC(=O)[C@H](CCCN=C(N)N)NC(=O)[C@H](Cc2ccccc2)NC(=O)[C@H]([C@@H](C)CC)NC(=O)[C@H](CCCN=C(N)N)NC(=O)[C@H](CC(=O)O)NC1=O |  | 2 |  | half-life [5]: < 2 min
H-SSCFGGR-OH | 0 fraction of rANP max |  |  | 
CC[C@H](C)[C@@H]1NC(=O)[C@H](CCCN=C(N)N)NC(=O)CNC(=O)CNC(=O)[C@H](Cc2ccccc2)NC(=O)CNC(=O)[C@@H](NC(=O)[C@H](CO)NC(=O)[C@@H](N)CO)CSSC[C@@H](C(=O)N[C@@H](Cc2ccccc2)C(=O)N[C@@H](CCCN=C(N)N)C(=O)O)NC(=O)[C@H]([C@@H](C)CC)NC(=O)[C@H](CCCN=C(N)N)NC(=O)[C@H](CC(=O)O)NC1=O |  | 0.12 | 3.2 | 
CC[C@H](C)[C@@H]1NC(=O)[C@H](CCCN=C(N)N)NC(=O)CNC(=O)CNC(=O)[C@@H](Cc2ccccc2)NC(=O)[C@@H](NC(=O)[C@H](CO)NC(=O)[C@@H](N)CO)CSSC[C@@H](C(=O)N[C@@H](Cc2ccccc2)C(=O)N[C@@H](CCCN=C(N)N)C(=O)O)NC(=O)[C@H]([C@@H](C)CC)NC(=O)[C@H](CCCN=C(N)N)NC(=O)[C@H](CC(=O)O)NC1=O |  | > 10 | 5.8 | 
